In ChEMBL document CHEMBL1129534, “Antitumor agents. 163. Three-dimensional quantitative structure-activity relationship study of 4'-O-demethylepipodophyllotoxin analogs using the modified CoMFA/q2-GRS approach” (J Med Chem, 1996):

Target: DNA topoisomerase II (Homo sapiens) (UniProt P11388+Q02880)
Experiment: Compound tested for ability to form a cellular covalent topoisomerase II-DNA complex.
Type: functional
Method in brief: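 Read-out is intracellular covalent topoisomerase II–DNA complex formation, scored as the percentage of cellular protein–DNA complex formed (PCPDCF). For CoMFA modelling the values were transformed to ln(PCPDCF + 1).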

| Protein-DNA complex formation | Compound |
| --- | --- |
| 94% | COc1cc([C@@H]2c3cc4c(cc3[C@@H](OC(=O)c3ccccc3)[C@H]3COC(=O)[C@H]23)OCO4)cc(OC)c1O |
| 50% | COC(=O)c1cc(N[C@@H]2c3cc4c(cc3[C@@H](c3cc(OC)c(O)c(OC)c3)[C@H]3C(=O)OC[C@@H]32)OCO4)cc(C(=O)OC)c1 |
